Assay results collected from several papers.
Target: Serine/threonine-protein kinase MRCK alpha (CDC42BPA, Homo sapiens, UniProt Q5VT25)

CNC(=O)c1cc(Oc2ccc(NC(=O)Nc3ccc(Cl)c(C(F)(F)F)c3)cc2)ccn1  inhibition (enzyme activity; inhibitor; 0.3 µM): 9%
Nc1ncnc2occ(-c3ccc(NC(=O)Nc4cc(C(F)(F)F)ccc4F)cc3)c12  remaining activity (enzyme activity; inhibitor; 20 µM): 0.05%
COc1cc2ncnc(Nc3ccc(Oc4ccccc4)cc3C)c2cc1OC  inhibition (enzyme activity; inhibitor; 1 µM): 6%
N#CC1(c2ccccn2)CCN(Cc2cc(C(=O)N3CCCC3)c(=O)n3ccccc23)CC1  remaining binding (cell-free assay; competition with immobilised ligand; 1 µM): 84%
Cc1ccc(Nc2nccc(N(C)c3ccc4c(C)n(C)nc4c3)n2)cc1S(N)(=O)=O  inhibition (enzyme activity; inhibitor; 10 µM): 1%
C[C@H](NC(=O)c1cnc2n1[C@](C)(Cc1ccc(C#N)cc1)C(=O)N2c1cc(Cl)c(F)c(Cl)c1)C(=O)NC1(c2ccccn2)CC1  remaining binding (cell-free assay; competition with immobilised ligand; 1 µM): 100%
CC/C(=N\NC(=O)NCc1cccc(O)c1)c1ccc(O)c(C)c1O  inhibition (enzyme activity; inhibitor; 0.1 µM): 49.7%
CC1=C(C#N)[C@@H](c2ccc3[nH]nc(C)c3c2)C(C#N)=C(c2ccc(Cl)cc2)N1  remaining binding (cell-free assay; competition with immobilised ligand; 1 µM): 82.2%
O=C(Nc1cnn(-c2csc(C(=O)NC3COC3)c2)c1)Nc1c(F)cccc1Cl  remaining activity (enzyme activity; inhibitor; 5 µM): 99%
Nc1cnc(N2CCc3cc(S(=O)(=O)Nc4c(F)cc(Cl)cc4F)cc(N4CCCC4=O)c32)nc1  remaining binding (cell-free assay; competition with immobilised ligand; 1 µM): 100%
CC(C)(C)c1nc2c(s1)c1nc(N)ncc1c1ccc(NS(=O)(=O)c3c(F)cccc3F)c(F)c12  remaining activity (enzyme activity; inhibitor; radiometric; 1 µM): 82%
N#CCCc1ccc2c(c1)-c1[nH]c3ccc([N+](=O)[O-])cc3c1CC(=O)N2  remaining signal (cell-free assay; 0.5 µM): 73.1%
c1ccc(N2CCN(Cc3nc4ccccc4[nH]3)CC2)nc1  remaining binding (cell-free assay; competition with immobilised ligand; 1 µM): 100%
CCCOc1ccc(OC)c(F)c1C(=O)c1ccc(C(=O)N[C@@H]2CNC[C@H]2NC(=O)c2ccc3[nH]ncc3c2)cc1  remaining activity (enzyme activity; inhibitor; 0.75 µM): 20%
CCN(CC)CCNC(=O)c1c(C)[nH]c(/C=C2\C(=O)Nc3ccc(F)cc32)c1C  inhibition (enzyme activity; inhibitor; 0.3 µM): 8%
O=C1NC(=O)c2cc(Nc3ccc(F)cc3)c(Nc3ccc(F)cc3)cc21  remaining signal (cell-free assay; inhibitor; 0.5 µM): 92.3%
Cc1cc(NC(=O)c2cccc3cc(-c4cccc5[nH]nc(N)c45)ccc23)ccc1F  activity vs control (enzyme activity; inhibitor; 0.1 µM): 92%
CN(C)c1ncnc(-c2ccc3nc(Nc4cc(CN5CCN(C(=O)CC(F)(F)F)CC5)ccn4)[nH]c3c2)c1Cl  remaining binding (cell-free assay; competition with immobilised ligand; 1 µM): 100%
COc1cc(Cl)c(C(=O)N[C@@H](CN[C@H]2CC[C@@H](N)CC2)Cc2ccc(C#N)cc2)cc1-c1ccc(CN[C@H](C)c2ccc(C)cc2)o1  remaining activity (enzyme activity; inhibitor; 1 µM): 99%
N#Cc1ccc(Nc2ccc3[nH]c(=O)[nH]c3c2)c(Cl)c1  remaining binding (cell-free assay; competition with immobilised ligand; 1 µM): 100%
Cc1sc(C(=O)NC2COC2)cc1-n1cc(NC(=O)Nc2c(F)cccc2Cl)cn1  remaining activity (enzyme activity; inhibitor; 10 µM): 104%
